Assay results as given in ChEMBL document CHEMBL1143805, “Synthesis and antimicrobial activities of some novel 1,2,4-triazolo[3,4-b]-1,3,4-thiadiazoles and 1,2,4-triazolo[3,4-b]-1,3,4-thiadiazines carrying thioalkyl and sulphonyl phenoxy moieties” (2007).
Values after ≈ are worked out from the molar mass of the structure shown.

Columns and labels:
Aspergillus flavus = assay: Antifungal activity against Aspergillus flavus NCIM 524; assay type: functional; details: for MIC: Aspergillus flavus, NCIM 524
In short: (§1)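 Agar-well diffusion on Sabouraud agar at pH 5.7. Plates were lawned with a saline spore suspension (one loopful in 3 ml), decanted and dried 1 h at 37 °C. Compounds in DMSO went into punched wells, with a DMSO solvent control. Plates were run in triplicate and kept at 37 °C for 3-4 days, with inhibition-zone diameter as read-out.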

Trichophyton benhamiae = assay: Antifungal activity against Trichophyton mentagrophytes; assay type: functional, Arthroderma benhamiae; details: for MIC: Trichophyton benhamiae; in short: as §1
Talaromyces marneffei = assay: Antifungal activity against Penicillium marneffei; assay type: functional; details: for MIC: Talaromyces marneffei; in short: as §1
Pseudomonas aeruginosa = assay: Antibacterial activity against Pseudomonas aeruginosa ATCC 27853; assay type: functional; details: for MIC: Pseudomonas aeruginosa, ATCC 27853
In short: (§2)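 MIC by serial dilution in Mueller-Hinton broth tubes, pH adjusted to 5.0 with phosphate buffer. A standardized bacterial suspension was inoculated and incubated 16-18 h at 37 °C, and MIC was read as the lowest concentration with no visible growth. Zones were also measured in agar wells on seeded plates, with compounds in DMSO and a DMSO control, triplicate plates, 37 °C for 3-4 days.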

Klebsiella pneumoniae = assay: Antibacterial activity against Klebsiella pneumoniae; assay type: functional; details: for MIC: Klebsiella pneumoniae; in short: as §2
Aspergillus fumigatus = assay: Antifungal activity against Aspergillus fumigatus NCIM 902; assay type: functional; details: for MIC: Aspergillus fumigatus, NCIM 902
Escherichia coli = assay: Antibacterial activity against Escherichia coli ATCC 25922; assay type: functional; details: for MIC: Escherichia coli, ATCC 25922; in short: as §2
Staphylococcus aureus = assay: Antibacterial activity against Staphylococcus aureus ATCC 25923; assay type: functional; details: for MIC: Staphylococcus aureus, ATCC 25923; in short: as §2

Row | SMILES | MIC (Aspergillus flavus) [µg/mL] | MIC (Trichophyton benhamiae) [µg/mL] | MIC (Talaromyces marneffei) [µg/mL] | MIC (Pseudomonas aeruginosa) [µg/mL] | MIC (Klebsiella pneumoniae) [µg/mL] | MIC (Aspergillus fumigatus) [µg/mL] | MIC (Escherichia coli) [µg/mL] | MIC (Staphylococcus aureus) [µg/mL] | inhibition zone (IZ) (Aspergillus flavus) [mm] | inhibition zone (IZ) (Trichophyton benhamiae) [mm] | inhibition zone (IZ) (Talaromyces marneffei) [mm] | inhibition zone (IZ) (Pseudomonas aeruginosa) [mm] | inhibition zone (IZ) (Klebsiella pneumoniae) [mm] | inhibition zone (IZ) (Aspergillus fumigatus) [mm] | inhibition zone (IZ) (Escherichia coli) [mm] | inhibition zone (IZ) (Staphylococcus aureus) [mm]
1 | CSc1ccc(OCc2nnc3sc(-c4ccccc4)nn23)cc1 | 6.25 (≈ 17.6 µM) | 6.25 (≈ 17.6 µM) | 6.25 (≈ 17.6 µM) | 6.25 (≈ 17.6 µM) | 6.25 (≈ 17.6 µM) | 6.25 (≈ 17.6 µM) | 6.25 (≈ 17.6 µM) | 6.25 (≈ 17.6 µM) | 16 | 16 | 16 | 16 | 16 | 16 | 16 | 16
2 | CS(=O)(=O)c1ccc(OCc2nnc3sc(-c4cccc(Cl)c4Cl)nn23)cc1 | 6.25 (≈ 13.7 µM) | 6.25 (≈ 13.7 µM) | 6.25 (≈ 13.7 µM) | 6.25 (≈ 13.7 µM) | 6.25 (≈ 13.7 µM) | 6.25 (≈ 13.7 µM) | 6.25 (≈ 13.7 µM) | 6.25 (≈ 13.7 µM) | 16 | 16 | 16 | 16 | 16 | 16 | 16 | 16
3 | CSc1ccc(OCc2nnc3n2N=C(c2ccc(O)c(C(N)=O)c2)CS3)cc1 | 25 (≈ 58.5 µM) | 25 (≈ 58.5 µM) | 25 (≈ 58.5 µM) | 25 (≈ 58.5 µM) | 25 (≈ 58.5 µM) | 25 (≈ 58.5 µM) | 25 (≈ 58.5 µM) | 25 (≈ 58.5 µM) | <10 | <10 | <10 | <10 | <10 | <10 | <10 | <10
4 | CSc1ccc(OCc2nnc3n2N=C(c2ccc(Cl)cc2)CS3)cc1 | 6.25 (≈ 15.5 µM) | 6.25 (≈ 15.5 µM) | 6.25 (≈ 15.5 µM) | 6.25 (≈ 15.5 µM) | 6.25 (≈ 15.5 µM) | 6.25 (≈ 15.5 µM) | 6.25 (≈ 15.5 µM) | 6.25 (≈ 15.5 µM) | 16 | 16 | 16 | 16 | 16 | 16 | 16 | 16
5 | CCSc1ccc(OCc2nnc3n2N=C(c2ccc(Cl)cc2Cl)CS3)cc1 | 25 (≈ 55.4 µM) | 25 (≈ 55.4 µM) | 25 (≈ 55.4 µM) | 25 (≈ 55.4 µM) | 25 (≈ 55.4 µM) | 25 (≈ 55.4 µM) | 25 (≈ 55.4 µM) | 25 (≈ 55.4 µM) | <10 | <10 | <10 | <10 | <10 | <10 | <10 | <10
6 | CCSc1ccc(OCc2nnc3n2N=C(c2ccc(Cl)cc2)CS3)cc1 | 25 (≈ 60 µM) | 25 (≈ 60 µM) | 25 (≈ 60 µM) | 25 (≈ 60 µM) | 25 (≈ 60 µM) | 25 (≈ 60 µM) | 25 (≈ 60 µM) | 25 (≈ 60 µM) | <10 | <10 | <10 | <10 | <10 | <10 | <10 | <10
7 | CS(=O)(=O)c1ccc(OCc2nnc3n2N=C(c2ccc(Cl)cc2)CS3)cc1 | 25 (≈ 57.5 µM) | 25 (≈ 57.5 µM) | 25 (≈ 57.5 µM) | 25 (≈ 57.5 µM) | 25 (≈ 57.5 µM) | 25 (≈ 57.5 µM) | 25 (≈ 57.5 µM) | 25 (≈ 57.5 µM) | <10 | < 10 | <10 | <10 | <10 | <10 | <10 | <10
8 | CCSc1ccc(OCc2nnc3n2N=C(c2ccc(O)c(C(N)=O)c2)CS3)cc1 | 6.25 (≈ 14.2 µM) | 6.25 (≈ 14.2 µM) | 6.25 (≈ 14.2 µM) | 6.25 (≈ 14.2 µM) | 6.25 (≈ 14.2 µM) | 6.25 (≈ 14.2 µM) | 6.25 (≈ 14.2 µM) | 6.25 (≈ 14.2 µM) | 16 | 16 | 16 | 16 | 16 | 16 | 16 | 16
9 | CSc1ccc(OCc2nnc3n2N=C(c2ccc(Cl)cc2Cl)CS3)cc1 | 6.25 (≈ 14.3 µM) | 6.25 (≈ 14.3 µM) | 6.25 (≈ 14.3 µM) | 6.25 (≈ 14.3 µM) | 6.25 (≈ 14.3 µM) | 6.25 (≈ 14.3 µM) | 6.25 (≈ 14.3 µM) | 6.25 (≈ 14.3 µM) | 16 | 16 | 16 | 16 | 16 | 16 | 16 | 16
10 | O=C(O)c1cn(C2CC2)c2cc(N3CCNCC3)c(F)cc2c1=O [CIPROFLOXACIN] | – | – | – | – | 6.25 (≈ 18.9 µM) | – | – | 1.56 (≈ 4.71 µM) | – | – | – | 25 | 23 | – | 30 | 22

Now from value to compound, other results behind:

Row | MIC (Aspergillus flavus) [µg/mL] | MIC (Trichophyton benhamiae) [µg/mL] | MIC (Talaromyces marneffei) [µg/mL] | MIC (Pseudomonas aeruginosa) [µg/mL] | MIC (Klebsiella pneumoniae) [µg/mL] | MIC (Aspergillus fumigatus) [µg/mL] | MIC (Escherichia coli) [µg/mL] | MIC (Staphylococcus aureus) [µg/mL] | SMILES | inhibition zone (IZ) (Aspergillus flavus) [mm] | inhibition zone (IZ) (Trichophyton benhamiae) [mm] | inhibition zone (IZ) (Talaromyces marneffei) [mm] | inhibition zone (IZ) (Pseudomonas aeruginosa) [mm] | inhibition zone (IZ) (Klebsiella pneumoniae) [mm] | inhibition zone (IZ) (Aspergillus fumigatus) [mm] | inhibition zone (IZ) (Escherichia coli) [mm] | inhibition zone (IZ) (Staphylococcus aureus) [mm]
11 | 25 (≈ 62 µM) | 25 (≈ 62 µM) | 25 (≈ 62 µM) | 25 (≈ 62 µM) | 25 (≈ 62 µM) | 25 (≈ 62 µM) | 25 (≈ 62 µM) | 25 (≈ 62 µM) | CCSc1ccc(OCc2nnc3sc(-c4ccccc4Cl)nn23)cc1 | <10 | <10 | <10 | <10 | <10 | <10 | <10 | <10
12 | 25 (≈ 62.7 µM) | 25 (≈ 62.7 µM) | 25 (≈ 62.7 µM) | 25 (≈ 62.7 µM) | 25 (≈ 62.7 µM) | 25 (≈ 62.7 µM) | 25 (≈ 62.7 µM) | 25 (≈ 62.7 µM) | CCSc1ccc(OCc2nnc3sc(-c4ccc(OC)cc4)nn23)cc1 | <10 | <10 | <10 | <10 | <10 | <10 | <10 | <10
13 | 25 (≈ 65.2 µM) | 25 (≈ 65.2 µM) | 25 (≈ 65.2 µM) | 25 (≈ 65.2 µM) | 25 (≈ 65.2 µM) | 25 (≈ 65.2 µM) | 25 (≈ 65.2 µM) | 25 (≈ 65.2 µM) | CCSc1ccc(OCc2nnc3sc(-c4ccccc4N)nn23)cc1 | <10 | <10 | <10 | <10 | <10 | <10 | <10 | <10
14 | 25 (≈ 65 µM) | 25 (≈ 65 µM) | 25 (≈ 65 µM) | 25 (≈ 65 µM) | 25 (≈ 65 µM) | 25 (≈ 65 µM) | 25 (≈ 65 µM) | 25 (≈ 65 µM) | CCSc1ccc(OCc2nnc3sc(-c4ccccc4O)nn23)cc1 | <10 | <10 | <10 | <10 | <10 | <10 | <10 | <10
15 | 25 (≈ 57.2 µM) | 25 (≈ 57.2 µM) | 25 (≈ 57.2 µM) | 25 (≈ 57.2 µM) | 25 (≈ 57.2 µM) | 25 (≈ 57.2 µM) | 25 (≈ 57.2 µM) | 25 (≈ 57.2 µM) | CCSc1ccc(OCc2nnc3sc(-c4cccc(Cl)c4Cl)nn23)cc1 | <10 | <10 | <10 | <10 | <10 | <10 | <10 | <10
16 | 25 (≈ 65.4 µM) | 25 (≈ 65.4 µM) | 6.25 (≈ 16.3 µM) | 6.25 (≈ 16.3 µM) | 6.25 (≈ 16.3 µM) | 25 (≈ 65.4 µM) | 6.25 (≈ 16.3 µM) | 6.25 (≈ 16.3 µM) | CCSc1ccc(OCc2nnc3sc(-c4ccc(C)cc4)nn23)cc1 | <10 | <10 | 16 | 16 | 16 | <10 | 16 | 16
17 | 25 (≈ 64.3 µM) | 25 (≈ 64.3 µM) | 25 (≈ 64.3 µM) | 25 (≈ 64.3 µM) | 25 (≈ 64.3 µM) | 25 (≈ 64.3 µM) | 25 (≈ 64.3 µM) | 25 (≈ 64.3 µM) | CSc1ccc(OCc2nnc3sc(-c4ccccc4Cl)nn23)cc1 | <10 | <10 | <10 | <10 | <10 | <10 | <10 | <10
